We go through 14 compounds from ChEMBL document CHEMBL1158483, “N-O-isopropyl sulfonamido-based hydroxamates: design, synthesis and biological evaluation of selective matrix metalloproteinase-13 inhibitors as potential therapeutic agents for osteoarthritis” (J Med Chem, 2009).

One may read the IC50 as the concentration that gives 50% inhibition. For orientation: Ki means the dissociation constant of the complex between target and ligand, obtained from inhibition or displacement.

Assay [1] addresses Stromelysin-1 (Homo sapiens, UniProt P08254). Nature of the assay: Inhibition of MMP3. In short, it runs like this:
(§1)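 Human recombinant enzymes in Tris 50 mM pH 7.5, NaCl 150 mM, CaCl2 10 mM, Brij 35 0.05%, DMSO 1%. Final enzyme: MMP-1 2.0 nM, MMP-2 2.9, MMP-3 5, MMP-8 1.5, MMP-9 2.7, MMP-14 cd 1, MMP-16 cd 15, TACE 7.5 nM. Pro-MMP-1/-2/-8 activated with APMA 2 mM, pro-MMP-9 with APMA 1 mM, each 1 h at 37 °C. Pro-MMP-3 activated with trypsin 5 µg/mL for 30 min at 37 °C, then soybean trypsin inhibitor.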

Assay [2] addresses Neutrophil collagenase (Homo sapiens, UniProt P22894). Nature of the assay: Inhibition of MMP8. A digest of the protocol:
as §1

The target in assay [3] is Matrix metalloproteinase-9 (Homo sapiens, UniProt P14780). Nature of the assay: Inhibition of MMP9. In short, it runs like this:
as §1

The target of assay [4] is T1, Interstitial collagenase (Homo sapiens, UniProt P03956).
T1 sequence (P03956 whole entry): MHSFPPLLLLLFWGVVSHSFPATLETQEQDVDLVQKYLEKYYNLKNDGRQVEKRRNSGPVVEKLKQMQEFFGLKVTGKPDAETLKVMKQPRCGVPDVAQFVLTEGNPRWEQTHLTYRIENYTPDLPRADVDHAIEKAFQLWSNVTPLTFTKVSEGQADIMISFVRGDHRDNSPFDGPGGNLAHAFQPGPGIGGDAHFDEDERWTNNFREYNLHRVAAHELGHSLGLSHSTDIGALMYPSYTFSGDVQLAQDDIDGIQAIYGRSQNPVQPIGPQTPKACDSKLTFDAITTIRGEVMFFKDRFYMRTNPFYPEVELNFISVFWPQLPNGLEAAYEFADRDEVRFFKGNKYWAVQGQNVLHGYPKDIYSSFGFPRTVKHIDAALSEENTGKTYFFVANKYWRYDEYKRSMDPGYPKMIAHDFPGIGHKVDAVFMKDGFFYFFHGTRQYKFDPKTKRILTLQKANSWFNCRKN
Nature of the assay: Inhibition of MMP1. A digest of the protocol:
as §1

Assay [5] addresses 72 kDa type IV collagenase (Homo sapiens, UniProt P08253). Nature of the assay: Inhibition of MMP2. In short, it runs like this: as §1
The target of assay [6] is T2, Collagenase 3 (Homo sapiens, UniProt P45452). Nature of the assay: Inhibition of MMP13.
Assay [7] concerns the target Matrix metalloproteinase-14 (Homo sapiens, UniProt P50281). Nature of the assay: Inhibition of human recombinant MMP14. A digest of the protocol:
as §1

In assay [8] the target is T1, Interstitial collagenase. Nature of the assay: Inhibition of MMP1-mediated collagen degradation by SDS-PAGE. A digest of the protocol: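 Full-length MMP-1 (0.5 nM) preincubated with inhibitor (0–10 µM) for 2 h at 25 °C in Tris-HCl 50 mM pH 7.5, NaCl 150 mM, CaCl2 5 mM, Brij-35 0.05%, NaN3 0.02%. Guinea-pig skin acid-soluble collagen (final 1.35 mg/mL) added, 16 h at 25 °C, stopped with EDTA. Full-length and 3/4-fragment α2 chains quantified by densitometry after 7.5% SDS-PAGE with Coomassie stain; IC50 derived.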

Assay [9] addresses T2, Collagenase 3. Nature of the assay: Inhibition of MMP13-mediated collagen degradation by SDS-PAGE.
In assay [10] the target is Matrix metalloproteinase-16 (Homo sapiens, UniProt P51512). Nature of the assay: Inhibition of human recombinant MMP16. In short, it runs like this:
as §1

The target of assay [11] is Disintegrin and metalloproteinase domain-containing protein 17 (Homo sapiens, UniProt P78536). Nature of the assay: Inhibition of TACE. A digest of the protocol:
as §1

The species entered for assay [12] is Sus scrofa. Nature of the assay: Inhibition of MMP13-mediated collagen degradation in long term IL-1-alpha-stimulated pig articular cartilage explant culture assessed as hydroxyproline release. In short, it runs like this:
(§2)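 Porcine metacarpophalangeal cartilage explants from 3–9-month pigs were rested 24 h with serum, then 3 days serum-free. They were stimulated with IL-1α 10 ng/mL plus inhibitor at 0.1, 1 or 10 µM in serum-free DMEM, with medium changed every 3–4 days. Hydroxyproline was measured in the medium after 6 N HCl hydrolysis, using chloramine T/DMBA and absorbance at 560 nm against a standard curve. Cumulative release was corrected for unstimulated background.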

The species entered for assay [13] is Sus scrofa. Nature of the assay: Inhibition of MMP13-mediated collagen degradation in long term IL-1-alpha-stimulated pig articular cartilage explant culture assessed as hydroxyproline release at 1 uM. In short, it runs like this:
as §2

The species named for assay [14] is Sus scrofa. Nature of the assay: Inhibition of MMP13-mediated collagen degradation in long term IL-1-alpha-stimulated pig articular cartilage explant culture assessed as hydroxyproline release at 10 uM. In short, it runs like this: as §2

Activity calls are given as the source filed them. No cut-off for these calls is given here.

Sequence of Matrix metalloproteinase-9 (P14780 whole entry): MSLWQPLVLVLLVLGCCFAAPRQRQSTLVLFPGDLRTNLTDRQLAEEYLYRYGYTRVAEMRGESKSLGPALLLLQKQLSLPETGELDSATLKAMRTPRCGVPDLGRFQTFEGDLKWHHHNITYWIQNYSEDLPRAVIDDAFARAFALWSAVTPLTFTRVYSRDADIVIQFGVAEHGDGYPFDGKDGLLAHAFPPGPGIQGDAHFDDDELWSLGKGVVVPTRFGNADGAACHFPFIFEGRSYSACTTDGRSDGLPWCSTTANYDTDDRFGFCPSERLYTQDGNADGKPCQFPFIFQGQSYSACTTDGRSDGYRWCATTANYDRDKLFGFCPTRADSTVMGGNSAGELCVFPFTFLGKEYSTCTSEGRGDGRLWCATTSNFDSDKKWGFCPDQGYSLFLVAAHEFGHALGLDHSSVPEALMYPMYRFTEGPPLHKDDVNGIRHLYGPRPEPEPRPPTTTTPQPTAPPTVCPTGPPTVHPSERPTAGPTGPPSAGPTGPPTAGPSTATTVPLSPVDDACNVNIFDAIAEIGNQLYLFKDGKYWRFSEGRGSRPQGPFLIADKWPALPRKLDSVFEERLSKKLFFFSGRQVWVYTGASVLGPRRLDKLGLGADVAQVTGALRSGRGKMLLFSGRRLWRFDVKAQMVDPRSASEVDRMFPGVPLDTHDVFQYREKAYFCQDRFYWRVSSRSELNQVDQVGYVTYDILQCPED
Sequence of Neutrophil collagenase (P22894 whole entry): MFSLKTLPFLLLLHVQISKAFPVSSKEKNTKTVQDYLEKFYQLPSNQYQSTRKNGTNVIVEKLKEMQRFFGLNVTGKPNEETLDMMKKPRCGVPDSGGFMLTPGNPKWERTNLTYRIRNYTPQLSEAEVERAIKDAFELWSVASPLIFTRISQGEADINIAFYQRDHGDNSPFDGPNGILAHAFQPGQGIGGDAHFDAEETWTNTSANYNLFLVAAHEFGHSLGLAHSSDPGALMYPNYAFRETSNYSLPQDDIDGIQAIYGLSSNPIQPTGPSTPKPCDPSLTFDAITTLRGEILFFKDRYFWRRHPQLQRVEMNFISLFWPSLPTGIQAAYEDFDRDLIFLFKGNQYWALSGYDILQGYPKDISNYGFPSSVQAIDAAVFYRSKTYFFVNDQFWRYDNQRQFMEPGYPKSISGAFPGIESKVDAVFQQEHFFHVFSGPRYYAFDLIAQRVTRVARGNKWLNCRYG
Sequence of 72 kDa type IV collagenase (P08253 whole entry): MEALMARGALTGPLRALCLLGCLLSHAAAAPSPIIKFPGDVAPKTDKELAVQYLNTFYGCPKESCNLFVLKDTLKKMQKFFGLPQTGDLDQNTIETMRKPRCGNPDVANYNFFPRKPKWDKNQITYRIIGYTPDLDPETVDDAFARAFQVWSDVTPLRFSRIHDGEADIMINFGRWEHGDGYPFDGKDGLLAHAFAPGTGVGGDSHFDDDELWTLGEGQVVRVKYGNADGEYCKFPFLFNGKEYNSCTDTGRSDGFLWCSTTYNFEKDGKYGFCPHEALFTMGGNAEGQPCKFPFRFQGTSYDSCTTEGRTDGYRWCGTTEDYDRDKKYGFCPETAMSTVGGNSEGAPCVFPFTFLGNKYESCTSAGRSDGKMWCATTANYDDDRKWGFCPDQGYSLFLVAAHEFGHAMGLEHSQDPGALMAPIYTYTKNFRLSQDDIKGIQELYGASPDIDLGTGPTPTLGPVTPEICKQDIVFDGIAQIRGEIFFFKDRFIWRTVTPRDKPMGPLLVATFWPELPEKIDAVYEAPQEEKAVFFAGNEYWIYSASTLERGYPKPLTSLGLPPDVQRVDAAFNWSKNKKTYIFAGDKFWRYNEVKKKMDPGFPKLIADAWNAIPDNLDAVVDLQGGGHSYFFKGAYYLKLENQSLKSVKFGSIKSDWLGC
Sequence of Matrix metalloproteinase-16 (P51512 whole entry): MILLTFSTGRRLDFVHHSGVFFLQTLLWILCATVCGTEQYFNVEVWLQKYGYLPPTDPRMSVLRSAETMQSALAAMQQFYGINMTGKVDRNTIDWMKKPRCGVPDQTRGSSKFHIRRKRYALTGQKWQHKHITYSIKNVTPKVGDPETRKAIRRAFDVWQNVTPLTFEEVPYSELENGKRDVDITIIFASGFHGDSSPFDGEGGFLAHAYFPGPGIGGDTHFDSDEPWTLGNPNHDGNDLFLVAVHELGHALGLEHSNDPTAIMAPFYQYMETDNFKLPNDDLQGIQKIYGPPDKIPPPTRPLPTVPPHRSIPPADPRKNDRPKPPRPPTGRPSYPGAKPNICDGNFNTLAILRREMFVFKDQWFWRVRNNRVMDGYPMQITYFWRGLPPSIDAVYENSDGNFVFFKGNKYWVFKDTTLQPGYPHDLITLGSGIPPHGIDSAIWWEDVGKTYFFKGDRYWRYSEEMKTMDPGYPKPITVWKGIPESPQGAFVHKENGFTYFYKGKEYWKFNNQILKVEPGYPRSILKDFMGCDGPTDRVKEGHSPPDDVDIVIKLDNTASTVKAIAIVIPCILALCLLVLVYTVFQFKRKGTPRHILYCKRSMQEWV
Sequence of Disintegrin and metalloproteinase domain-containing protein 17 (P78536 whole entry, the tested form may be a part): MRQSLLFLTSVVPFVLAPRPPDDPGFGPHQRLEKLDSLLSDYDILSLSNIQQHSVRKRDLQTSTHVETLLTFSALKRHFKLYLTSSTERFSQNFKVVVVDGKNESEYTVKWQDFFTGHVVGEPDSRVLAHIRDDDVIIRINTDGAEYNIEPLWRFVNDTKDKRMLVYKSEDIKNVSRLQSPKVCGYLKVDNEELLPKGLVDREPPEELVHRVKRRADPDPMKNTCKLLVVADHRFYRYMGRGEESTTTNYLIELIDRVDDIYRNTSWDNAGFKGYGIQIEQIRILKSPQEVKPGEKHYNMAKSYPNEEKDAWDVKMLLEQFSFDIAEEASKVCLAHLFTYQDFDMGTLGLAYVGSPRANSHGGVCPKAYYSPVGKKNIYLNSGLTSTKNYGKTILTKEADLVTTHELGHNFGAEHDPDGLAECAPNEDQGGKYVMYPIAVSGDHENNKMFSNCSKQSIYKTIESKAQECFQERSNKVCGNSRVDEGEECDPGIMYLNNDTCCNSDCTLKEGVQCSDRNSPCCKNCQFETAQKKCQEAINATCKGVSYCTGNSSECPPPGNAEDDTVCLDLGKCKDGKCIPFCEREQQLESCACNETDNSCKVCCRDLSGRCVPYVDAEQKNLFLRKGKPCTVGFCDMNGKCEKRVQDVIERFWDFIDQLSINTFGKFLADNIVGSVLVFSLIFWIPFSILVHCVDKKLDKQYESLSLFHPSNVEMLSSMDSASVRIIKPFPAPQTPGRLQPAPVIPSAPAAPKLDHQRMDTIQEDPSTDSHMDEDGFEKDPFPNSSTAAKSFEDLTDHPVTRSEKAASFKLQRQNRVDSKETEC
Sequence of Stromelysin-1 (P08254 whole entry): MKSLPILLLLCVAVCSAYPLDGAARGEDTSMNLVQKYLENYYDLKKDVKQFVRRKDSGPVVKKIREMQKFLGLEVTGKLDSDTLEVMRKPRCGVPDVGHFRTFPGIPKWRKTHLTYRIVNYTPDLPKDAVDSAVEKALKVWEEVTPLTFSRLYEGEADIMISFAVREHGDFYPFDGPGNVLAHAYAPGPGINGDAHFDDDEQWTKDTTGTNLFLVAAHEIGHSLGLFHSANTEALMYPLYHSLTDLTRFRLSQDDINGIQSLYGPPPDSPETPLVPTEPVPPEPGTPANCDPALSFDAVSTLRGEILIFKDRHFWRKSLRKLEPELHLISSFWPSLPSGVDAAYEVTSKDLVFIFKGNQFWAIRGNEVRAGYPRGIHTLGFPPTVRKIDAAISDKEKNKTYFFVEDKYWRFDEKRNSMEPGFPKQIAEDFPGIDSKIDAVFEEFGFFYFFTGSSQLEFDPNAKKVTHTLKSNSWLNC

In the case of `CC(C)CN(CC(=O)NO)S(=O)(=O)c1ccc(-c2ccccc2)cc1`, the IC50 in [1] is 920 nM; in [2], 48 nM; in [3] it was 34 nM; in [4] it was 4800 nM; in assay [5], 12 nM; in assay [6] it was 39 nM. Besides, the IC50 turned out to be 530 nM in assay [7], 4100 nM in [8] and 9.4 nM in assay [9].

Take `CSc1ccc(-c2ccc(S(=O)(=O)N(CC(=O)NO)OC(C)C)cc2)cc1`: the IC50 in [1] was 1300 nM; in assay [2] it was 37 nM; in assay [3], 77 nM; in assay [4], 3300 nM; in assay [5], 1.5 nM; in assay [6], 7.2 nM. Further, the IC50 in [7] stood at 320 nM.

Take `CC(C)ON(CC(=O)NO)S(=O)(=O)c1ccc(/C=C/c2ccc(-c3ccccc3)cc2)cc1`: the IC50 in [1] was 710 nM; in assay [2], 3600 nM; in assay [3], 2300 nM; in assay [4], 5600 nM; in assay [5], 74 nM; in assay [6], 41 nM. Further, the IC50 in assay [7] is 2800 nM.

Consider `O=C(CNS(=O)(=O)c1ccc(-c2ccccc2)cc1)NO`, for which the IC50 is 320 nM in [1]; 7 nM in assay [2]; 34 nM in assay [3]; 610 nM in assay [4]; 2 nM in assay [5]; 2.8 nM in assay [6]. Besides, the IC50 turned out to be 70 nM in assay [7], 970 nM in assay [8] and 2.4 nM in assay [9].

Consider `COc1ccc(-c2ccc(S(=O)(=O)N(CC(=O)NO)OC(C)C)cc2)cc1`, for which the IC50 in assay [1] stood at 1800 nM; in [2], 65 nM; in [3], 160 nM; in assay [4] it was 13000 nM; in [5], 4.2 nM; in assay [6], 10 nM. In addition, the IC50 in [7] is 1000 nM. Further, the Ki in assay [5] was 3.8 nM; in [6], 5.8 nM.

With `CC(C)ON([C@@H](C(=O)NO)C(C)C)S(=O)(=O)c1ccc(-c2ccc(OCc3ccc(Cl)cc3)cc2)cc1`, the IC50 in assay [1] worked out at 180 nM; in assay [2], 63 nM; in assay [3], 69 nM; in assay [4], 48000 nM; in assay [5] it was 9.6 nM; in assay [6], 3 nM. Besides, the IC50 in assay [7] was 14000 nM; in assay [10], 5000 nM; in assay [11], more than 100000 nM; in [8], 15000 nM; in assay [9], 1.4 nM. The inhibitory constant (Ki) in assay [5] was 54 nM; in assay [6], 29 nM. In addition, in assay [12], the inhibition entry was “Dose-dependent effect”. Besides, the inhibition entry in assay [13] is “Active”.

As to `CC(C)ON(CC(=O)NO)S(=O)(=O)c1ccc(Oc2ccccc2)cc1`, the IC50 in assay [1] was determined as 1200 nM; in assay [2], 66 nM; in assay [3], 110 nM; in assay [4], 59000 nM; in assay [5] it was 26 nM; in assay [6], 63 nM. In assay [7], the IC50 was 590 nM.

As to `CC(C)ON(CC(=O)NO)S(=O)(=O)c1ccc(-c2ccc(OCc3ccc(Cl)cc3)cc2)cc1`, the IC50 in [1] was found to be 1800 nM; in assay [2], 1700 nM; in assay [3], 1100 nM; in assay [4], 13000 nM; in assay [5] it was 40 nM; in assay [6], 19 nM. In addition, the IC50 in assay [7] came to 3400 nM; in assay [10], 15000 nM; in assay [11], 35000 nM. Further, the Ki in assay [5] was 25 nM; in [6] it was 8.2 nM.

On to `COc1ccc(-c2ccc(S(=O)(=O)N(CC(=O)NO)OC(C)C)s2)cc1`, for which the IC50 in assay [1] was 1200 nM; in [2], 110 nM; in assay [3] it was 250 nM; in [4] it was more than 10000 nM; in assay [5], 17 nM; in [6], 25 nM. Besides, in assay [7], the IC50 was more than 1000 nM.

Take `CCc1ccc(-c2ccc(S(=O)(=O)N(CC(=O)NO)OC(C)C)s2)cc1`: the IC50 in [1] was 4300 nM; in assay [2] it was 140 nM; in assay [3] it was 680 nM; in assay [4], more than 10000 nM; in [5], 56 nM; in assay [6] it was 91 nM. In addition, the IC50 in assay [7] worked out at 2400 nM.

Consider `CCCCOc1ccc(-c2ccc(S(=O)(=O)N(CC(=O)NO)OC(C)C)cc2)cc1`, for which the IC50 in assay [1] turned out to be 1600 nM; in [2], 560 nM; in assay [3] it was 44 nM; in assay [4] it was 11000 nM; in [5], 5.5 nM; in assay [6], 15 nM. Besides, the IC50 in assay [7] is 5500 nM.

Regarding `CC(C)ON(CC(=O)NO)S(=O)(=O)c1ccc(-c2ccccc2)cc1`, the IC50 is 5900 nM in [1]; 260 nM in assay [2]; 12000 nM in assay [4]; 45 nM in [6]; 2300 nM in [7]; 900 nM in [10]. The values for the IC50 in assay [11], in assay [8] and in assay [9] were more than 100000 nM, 2900 nM and 25 nM, respectively. Besides, the Ki in [5] was determined as 13 nM; in [6] it was 20 nM. Also, in assay [14], the inhibition entry is “Active”. In addition, the inhibition entry in assay [12] is “Dose-dependent effect”.

Consider `CC(C)ON(CC(=O)NO)S(=O)(=O)c1ccc(-c2ccc(F)cc2)s1`, for which the IC50 in assay [1] turned out to be 9100 nM; in [2] it was 440 nM; in assay [3], 3200 nM; in [4], 20000 nM; in assay [5] it was 310 nM; in [6], 600 nM. Further, the IC50 in assay [7] is 6500 nM.

Consider `CCCCc1ccc(C#Cc2ccc(S(=O)(=O)N(CC(=O)NO)OC(C)C)s2)cc1`, for which the IC50 in assay [1] is 4300 nM; in assay [2] it was 7600 nM; in assay [3], 4400 nM; in [4], 13000 nM; in assay [5] it was 360 nM; in assay [6] it was 260 nM. Besides, in assay [7], the IC50 was 11000 nM.
